Reference: ChEMBL document CHEMBL5653631, “A Potent and Selective ULK1 Inhibitor Suppresses Autophagy and Sensitizes Cancer Cells to Nutrient Stress” (iScience, 2018)

Assays:
[1] = biological target: T1, Serine/threonine-protein kinase DCLK3 (Homo sapiens) (UniProt Q9C098); assay: Inhibition of human recombinant DCAMKL3 at 40 nM in presence of ATP by radiometric assay relative to control
T1 sequence (whole entry): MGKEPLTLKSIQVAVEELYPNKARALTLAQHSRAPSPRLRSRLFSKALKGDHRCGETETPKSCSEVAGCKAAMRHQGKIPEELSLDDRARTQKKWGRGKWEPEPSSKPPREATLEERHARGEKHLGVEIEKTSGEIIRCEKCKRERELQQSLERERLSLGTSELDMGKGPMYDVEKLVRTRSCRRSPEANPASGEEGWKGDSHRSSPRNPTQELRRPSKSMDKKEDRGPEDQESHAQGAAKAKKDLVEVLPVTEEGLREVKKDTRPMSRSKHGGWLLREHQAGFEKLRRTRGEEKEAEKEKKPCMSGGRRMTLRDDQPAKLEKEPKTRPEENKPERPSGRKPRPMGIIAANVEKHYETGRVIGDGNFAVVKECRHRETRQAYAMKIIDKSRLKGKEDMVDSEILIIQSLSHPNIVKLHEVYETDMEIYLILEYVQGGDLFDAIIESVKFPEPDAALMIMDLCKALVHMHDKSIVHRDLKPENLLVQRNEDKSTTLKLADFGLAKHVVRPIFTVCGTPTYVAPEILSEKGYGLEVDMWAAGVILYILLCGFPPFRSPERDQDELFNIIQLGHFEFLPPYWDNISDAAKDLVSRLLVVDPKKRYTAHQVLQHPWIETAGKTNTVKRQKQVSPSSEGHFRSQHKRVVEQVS

[2] = biological target: Fibroblast growth factor receptor 4 (Homo sapiens) (UniProt P22455); assay: Inhibition of human recombinant FGFR4 at 40 nM in presence of ATP by radiometric assay relative to control
Chain of Fibroblast growth factor receptor 4 (Homo sapiens) (P22455 22-802 limits assumed): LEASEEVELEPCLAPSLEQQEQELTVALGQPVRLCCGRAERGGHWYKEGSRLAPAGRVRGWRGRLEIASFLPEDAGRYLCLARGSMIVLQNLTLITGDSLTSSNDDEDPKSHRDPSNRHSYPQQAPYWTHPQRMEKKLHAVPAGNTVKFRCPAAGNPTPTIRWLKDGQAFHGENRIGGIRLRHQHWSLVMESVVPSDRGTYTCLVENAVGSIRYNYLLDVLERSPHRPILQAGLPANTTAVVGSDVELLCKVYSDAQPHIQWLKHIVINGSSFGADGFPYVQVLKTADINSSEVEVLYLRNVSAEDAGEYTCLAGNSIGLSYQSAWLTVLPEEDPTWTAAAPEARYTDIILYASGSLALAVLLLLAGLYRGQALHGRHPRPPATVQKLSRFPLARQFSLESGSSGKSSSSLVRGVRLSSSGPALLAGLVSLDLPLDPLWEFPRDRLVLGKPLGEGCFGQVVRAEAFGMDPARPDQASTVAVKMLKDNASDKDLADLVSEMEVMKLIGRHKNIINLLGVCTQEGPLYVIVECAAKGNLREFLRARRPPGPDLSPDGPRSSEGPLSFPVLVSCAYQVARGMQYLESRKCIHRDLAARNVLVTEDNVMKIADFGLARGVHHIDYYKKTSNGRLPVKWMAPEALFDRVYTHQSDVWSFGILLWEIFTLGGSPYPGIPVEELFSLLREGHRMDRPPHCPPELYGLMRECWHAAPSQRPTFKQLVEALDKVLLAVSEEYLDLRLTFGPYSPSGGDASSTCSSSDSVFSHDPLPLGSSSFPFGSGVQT

[3] = biological target: Tyrosine-protein kinase Tec (Homo sapiens) (UniProt P42680); assay: Inhibition of human recombinant TEC at 40 nM in presence of ATP by radiometric assay relative to control
Chain of Tyrosine-protein kinase Tec (Homo sapiens) (P42680 whole entry, looked up): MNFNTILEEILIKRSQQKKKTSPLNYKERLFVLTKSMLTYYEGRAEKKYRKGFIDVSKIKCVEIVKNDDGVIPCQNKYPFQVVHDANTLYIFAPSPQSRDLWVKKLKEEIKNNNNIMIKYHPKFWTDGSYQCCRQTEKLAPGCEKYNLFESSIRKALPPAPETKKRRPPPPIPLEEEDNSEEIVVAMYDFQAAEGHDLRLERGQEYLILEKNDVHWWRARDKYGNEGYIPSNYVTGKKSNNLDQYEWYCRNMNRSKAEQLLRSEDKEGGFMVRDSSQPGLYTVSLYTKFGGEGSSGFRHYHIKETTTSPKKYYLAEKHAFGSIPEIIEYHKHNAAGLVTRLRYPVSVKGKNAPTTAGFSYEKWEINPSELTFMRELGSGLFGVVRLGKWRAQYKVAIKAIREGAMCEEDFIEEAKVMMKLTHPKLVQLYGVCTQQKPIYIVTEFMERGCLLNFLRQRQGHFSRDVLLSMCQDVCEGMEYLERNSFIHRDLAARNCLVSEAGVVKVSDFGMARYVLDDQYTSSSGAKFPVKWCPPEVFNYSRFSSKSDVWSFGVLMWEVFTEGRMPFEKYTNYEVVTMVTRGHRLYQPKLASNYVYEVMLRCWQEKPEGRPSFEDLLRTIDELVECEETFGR

[4] = biological target: Cell division cycle 7-related protein kinase (Homo sapiens) (UniProt O00311); assay: Inhibition of human recombinant CDC7 at 40 nM in presence of ATP by radiometric assay relative to control
[5] = biological target: Cyclin-dependent kinase 1 (Homo sapiens) (UniProt P06493); assay: Inhibition of human recombinant CDC2 at 40 nM in presence of ATP by radiometric assay relative to control
[6] = biological target: Receptor-type tyrosine-protein kinase FLT3 (Homo sapiens) (UniProt P36888); assay: Inhibition of human recombinant FLT3 at 40 nM related to control ULK1
Chain of Receptor-type tyrosine-protein kinase FLT3 (Homo sapiens) (P36888 whole entry): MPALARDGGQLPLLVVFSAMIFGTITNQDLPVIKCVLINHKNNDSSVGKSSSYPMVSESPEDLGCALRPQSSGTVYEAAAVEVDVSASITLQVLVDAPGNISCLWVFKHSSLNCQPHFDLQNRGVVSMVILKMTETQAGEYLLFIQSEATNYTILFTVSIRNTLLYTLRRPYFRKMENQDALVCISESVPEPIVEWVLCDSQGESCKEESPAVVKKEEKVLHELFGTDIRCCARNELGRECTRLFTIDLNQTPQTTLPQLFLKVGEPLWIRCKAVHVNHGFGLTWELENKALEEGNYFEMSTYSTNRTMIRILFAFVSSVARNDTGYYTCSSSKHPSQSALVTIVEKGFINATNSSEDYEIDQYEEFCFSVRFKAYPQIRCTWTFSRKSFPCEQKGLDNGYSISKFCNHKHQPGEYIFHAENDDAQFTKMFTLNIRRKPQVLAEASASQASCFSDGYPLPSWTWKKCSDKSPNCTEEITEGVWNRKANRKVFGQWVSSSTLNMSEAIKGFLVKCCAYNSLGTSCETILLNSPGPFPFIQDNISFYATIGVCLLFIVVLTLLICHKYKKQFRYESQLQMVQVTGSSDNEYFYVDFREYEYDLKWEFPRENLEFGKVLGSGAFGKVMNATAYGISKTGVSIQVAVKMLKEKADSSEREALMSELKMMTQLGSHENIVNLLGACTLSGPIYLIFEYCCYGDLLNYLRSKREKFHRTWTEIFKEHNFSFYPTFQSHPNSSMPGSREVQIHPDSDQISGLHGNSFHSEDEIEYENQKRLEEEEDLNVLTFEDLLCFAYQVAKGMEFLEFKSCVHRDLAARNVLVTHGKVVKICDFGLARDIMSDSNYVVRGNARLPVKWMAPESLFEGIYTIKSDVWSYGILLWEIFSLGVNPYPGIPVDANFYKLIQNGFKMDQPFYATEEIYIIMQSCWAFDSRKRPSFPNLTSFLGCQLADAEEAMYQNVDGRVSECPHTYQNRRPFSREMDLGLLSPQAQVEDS

[7] = biological target: Mitogen-activated protein kinase 10 (Homo sapiens) (UniProt P53779); assay: Inhibition of human recombinant JNK3 at 500 nM related to control ULK1
Chain of Mitogen-activated protein kinase 10 (Homo sapiens) (P53779 whole entry): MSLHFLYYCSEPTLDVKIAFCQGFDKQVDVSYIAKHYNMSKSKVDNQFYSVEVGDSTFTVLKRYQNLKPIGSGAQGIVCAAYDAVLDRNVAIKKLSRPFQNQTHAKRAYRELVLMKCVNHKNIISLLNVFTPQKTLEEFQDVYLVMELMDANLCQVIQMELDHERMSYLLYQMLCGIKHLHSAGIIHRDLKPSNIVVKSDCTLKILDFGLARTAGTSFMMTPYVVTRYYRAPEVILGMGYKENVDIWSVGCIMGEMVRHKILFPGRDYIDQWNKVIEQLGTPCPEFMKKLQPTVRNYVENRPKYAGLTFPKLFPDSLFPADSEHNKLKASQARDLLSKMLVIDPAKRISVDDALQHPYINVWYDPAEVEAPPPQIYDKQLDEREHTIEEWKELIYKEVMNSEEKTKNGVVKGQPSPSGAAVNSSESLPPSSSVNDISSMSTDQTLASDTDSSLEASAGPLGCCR

[8] = biological target: T2, Eukaryotic elongation factor 2 kinase (Homo sapiens) (UniProt O00418); assay: Inhibition of human recombinant eEF2K at 500 nM in presence of ATP by radiometric assay relative to control
T2 sequence (whole entry): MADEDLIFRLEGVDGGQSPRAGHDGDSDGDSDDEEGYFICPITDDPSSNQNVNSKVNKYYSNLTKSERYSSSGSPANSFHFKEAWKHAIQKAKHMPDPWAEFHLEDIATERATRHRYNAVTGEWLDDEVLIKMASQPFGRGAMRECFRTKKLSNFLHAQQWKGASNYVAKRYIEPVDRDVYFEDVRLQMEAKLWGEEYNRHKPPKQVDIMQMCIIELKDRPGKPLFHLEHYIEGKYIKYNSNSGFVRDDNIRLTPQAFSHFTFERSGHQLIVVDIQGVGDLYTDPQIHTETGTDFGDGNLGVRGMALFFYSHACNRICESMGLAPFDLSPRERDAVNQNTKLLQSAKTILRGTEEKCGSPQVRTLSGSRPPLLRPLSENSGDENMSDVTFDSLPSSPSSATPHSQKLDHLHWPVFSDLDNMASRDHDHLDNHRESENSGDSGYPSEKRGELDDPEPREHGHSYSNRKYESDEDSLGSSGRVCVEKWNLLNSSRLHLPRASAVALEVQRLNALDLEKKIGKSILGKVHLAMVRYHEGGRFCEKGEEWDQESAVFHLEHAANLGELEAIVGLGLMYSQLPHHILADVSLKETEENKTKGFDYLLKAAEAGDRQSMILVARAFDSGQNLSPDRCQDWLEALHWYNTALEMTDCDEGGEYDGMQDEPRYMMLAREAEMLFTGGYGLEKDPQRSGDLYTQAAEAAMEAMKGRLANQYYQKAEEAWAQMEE

[9] = biological target: Misshapen-like kinase 1 (Homo sapiens) (UniProt Q8N4C8); assay: Inhibition of human recombinant MINK at 500 nM in presence of ATP by radiometric assay relative to control
Chain of Misshapen-like kinase 1 (Homo sapiens) (Q8N4C8 whole entry, looked up): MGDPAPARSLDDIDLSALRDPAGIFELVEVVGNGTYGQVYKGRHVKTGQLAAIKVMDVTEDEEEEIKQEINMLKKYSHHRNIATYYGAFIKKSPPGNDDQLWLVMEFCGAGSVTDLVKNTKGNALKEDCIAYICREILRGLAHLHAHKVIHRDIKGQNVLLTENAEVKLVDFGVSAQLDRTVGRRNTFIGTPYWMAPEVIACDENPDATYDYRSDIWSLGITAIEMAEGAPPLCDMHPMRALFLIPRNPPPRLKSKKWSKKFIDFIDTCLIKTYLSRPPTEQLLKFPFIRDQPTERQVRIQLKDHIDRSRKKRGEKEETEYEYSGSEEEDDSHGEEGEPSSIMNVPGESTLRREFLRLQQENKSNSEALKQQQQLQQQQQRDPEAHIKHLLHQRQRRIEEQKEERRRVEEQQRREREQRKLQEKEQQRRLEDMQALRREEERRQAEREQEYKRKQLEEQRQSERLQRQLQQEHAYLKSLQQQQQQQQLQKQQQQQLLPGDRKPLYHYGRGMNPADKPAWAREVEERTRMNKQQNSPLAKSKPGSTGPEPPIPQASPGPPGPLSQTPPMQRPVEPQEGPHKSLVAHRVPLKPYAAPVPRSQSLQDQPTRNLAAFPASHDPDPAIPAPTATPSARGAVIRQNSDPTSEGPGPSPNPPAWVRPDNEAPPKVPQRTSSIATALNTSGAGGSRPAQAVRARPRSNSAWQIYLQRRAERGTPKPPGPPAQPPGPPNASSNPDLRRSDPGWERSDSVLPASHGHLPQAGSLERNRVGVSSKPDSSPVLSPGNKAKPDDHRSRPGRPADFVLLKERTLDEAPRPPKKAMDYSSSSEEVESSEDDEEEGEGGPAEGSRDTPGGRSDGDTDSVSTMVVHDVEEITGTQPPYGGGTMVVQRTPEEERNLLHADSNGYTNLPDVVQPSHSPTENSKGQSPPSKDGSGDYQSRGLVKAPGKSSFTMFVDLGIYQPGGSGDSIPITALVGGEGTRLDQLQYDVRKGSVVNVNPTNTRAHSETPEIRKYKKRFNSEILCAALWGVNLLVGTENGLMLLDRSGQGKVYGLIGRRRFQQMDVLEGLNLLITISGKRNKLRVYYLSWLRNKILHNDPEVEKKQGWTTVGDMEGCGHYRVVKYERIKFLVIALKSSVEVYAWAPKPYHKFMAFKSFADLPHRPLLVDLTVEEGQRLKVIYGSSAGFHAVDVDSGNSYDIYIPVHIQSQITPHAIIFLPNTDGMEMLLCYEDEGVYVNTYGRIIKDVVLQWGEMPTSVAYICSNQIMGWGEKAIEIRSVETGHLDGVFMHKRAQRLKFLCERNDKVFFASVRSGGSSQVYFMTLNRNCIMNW

[10] = biological target: Protein-tyrosine kinase 6 (Homo sapiens) (UniProt Q13882); assay: Inhibition of human recombinant BRK at 500 nM related to control ULK1
[11] = biological target: Serine/threonine-protein kinase Nek6 (Homo sapiens) (UniProt Q9HC98); assay: Inhibition of human recombinant NEK6 at 15 nM in presence of ATP by radiometric assay relative to control
Chain of Serine/threonine-protein kinase Nek6 (Homo sapiens) (Q9HC98 whole entry): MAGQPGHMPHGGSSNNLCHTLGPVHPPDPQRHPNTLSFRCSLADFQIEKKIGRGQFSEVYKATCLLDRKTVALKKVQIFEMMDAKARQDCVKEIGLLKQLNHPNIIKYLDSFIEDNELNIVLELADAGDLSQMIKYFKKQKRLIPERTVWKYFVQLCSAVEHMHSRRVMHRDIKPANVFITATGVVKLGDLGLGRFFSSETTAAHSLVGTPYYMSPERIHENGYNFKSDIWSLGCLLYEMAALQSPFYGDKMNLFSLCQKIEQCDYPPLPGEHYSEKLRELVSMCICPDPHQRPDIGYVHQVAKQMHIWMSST

[12] = biological target: Dual specificity protein kinase CLK3 (Homo sapiens) (UniProt P49761); assay: Inhibition of human recombinant CLK3 at 15 nM related to control ULK1
Chain of Dual specificity protein kinase CLK3 (Homo sapiens) (P49761 whole entry, looked up): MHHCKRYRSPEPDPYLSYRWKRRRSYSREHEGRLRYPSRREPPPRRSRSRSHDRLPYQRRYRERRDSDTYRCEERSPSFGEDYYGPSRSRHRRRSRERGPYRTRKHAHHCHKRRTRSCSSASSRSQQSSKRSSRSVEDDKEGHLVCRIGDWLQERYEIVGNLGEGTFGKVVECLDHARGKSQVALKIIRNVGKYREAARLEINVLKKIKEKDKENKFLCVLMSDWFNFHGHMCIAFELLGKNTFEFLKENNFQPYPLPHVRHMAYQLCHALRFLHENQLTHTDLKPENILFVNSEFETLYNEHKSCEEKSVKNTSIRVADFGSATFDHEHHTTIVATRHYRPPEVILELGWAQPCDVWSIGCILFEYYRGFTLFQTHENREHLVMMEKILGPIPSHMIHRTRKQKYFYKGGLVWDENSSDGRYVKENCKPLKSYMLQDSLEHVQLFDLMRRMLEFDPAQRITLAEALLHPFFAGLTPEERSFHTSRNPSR

[13] = biological target: 5'-AMP-activated protein kinase catalytic subunit alpha-1 (Homo sapiens) (UniProt Q13131); assay: Inhibition of human recombinant AMPKa1 at 15 nM in presence of ATP by radiometric assay relative to control
Method in brief: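 Panel of 327 recombinant human kinases, each assayed in vitro by radiometric activity assay in duplicate at a single inhibitor concentration per compound, chosen with reference to its ULK1 inhibition. Activity remaining was expressed as percent of vehicle control, and percent inhibition was calculated as 100 minus percent activity remaining.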

[14] = biological target: Serine/threonine-protein kinase PLK3 (Homo sapiens) (UniProt Q9H4B4); assay: Inhibition of human recombinant PLK3 at 15 nM in presence of ATP by radiometric assay relative to control

## O=C(N[C@@H](C1CC1)C(F)(F)F)c1cc(-c2cnn3cc(-c4ccc(F)cc4)cnc23)cs1
[1]
  inhibition: 2%
[2]
  inhibition: 0%
[3]
  inhibition: 0%
[4]
  inhibition: 39%
[5]
  inhibition: 45%
[6]
  fold change (FC): 0.26

## CNC(=O)c1ccccc1Oc1nc(Nc2cc(OC)c(OC)c(OC)c2)ncc1Br
[7]
  fold change (FC): 0.04
[8]
  inhibition: 14%
[9]
  inhibition: 4%
[10]
  fold change (FC): 0.03

## CC(C)[C@H](NC(=O)c1cc(-c2cnn3cc(-c4ccc(OCCN5CCCCC5)cc4)cnc23)cs1)C(F)(F)F
[11]
  inhibition: 1%
[12]
  fold change (FC): 0.01
[13]
  inhibition: 58%
[14]
  inhibition: 3%
